# Screening data from PubChem.
# UCH37 DUB inh – human UCH37 deubiquitinating enzyme inhibition; AID 588478; purified proteasome/UCH37, Ub-AMC cleavage fluorescence; hit rate 0.33% among 330,000; Q9Y5K5; inhibition, % (no concentration beside the values);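 active = mean inhibition over replicate wells above about 20%, limit read from the data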;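 note: 0% = compound-free wells with enzyme and 100% = wells lacking proteasome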
#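 Schedule: 30 min plus 25 min, room temperature / Material: human UCH37 within purified proteasomes / Technique: AMC fluorescence intensity at 355/460 nm / Buffer or medium: pH 7.4 Tris-HCl (50 mM) with ovalbumin, ATP-MgCl2, DTT / Controls: wells without proteasome as full block, compound-free enzyme plus substrate as uninhibited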
# UBC13 inh – blocks human UBC13 polyubiquitin chain formation; AID 485273; inhibition, % at 20 µM; P61088; hit rate 0.47% among 330,000; TR-FRET; in the data active = inhibition above about 45%, passing the limit was not always enough
# MEKK2wt PB1 HTS – raises or lowers MEK5 binding to wildtype human MEKK2 PB1 domain; Q9Y2U5; bead flow cytometry, Alexa488-MEK5 binding to MEKK2 WT; actives lie on both sides; binding response (% of control), % at 10 µM; hit rate 1.1% among 290,000; AID 1531; in the data active = binding response below about 67% or above about 130%
# MEKK3 PB1 HTS – raises or lowers MEK5 binding to the human MEKK3 PB1 domain. bead-based flow cytometry, Alexa488-MEK5 binding to MEKK3; actives lie on both sides; 0 = blocked by unlabeled MEK5, 100 = vehicle. AID 1529. Q99759. hit rate 1.4% among 290,000. binding response (% of control), % at 10 µM;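 active = binding response more than 3 SD above or below the average of its plate-row segment, actives on both sides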;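 note: Alexa488 bead fluorescence after subtracting the streptavidin-only scavenger bead signal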
# Target sequence (Q99759 whole entry, looked up, the tested form may be a part): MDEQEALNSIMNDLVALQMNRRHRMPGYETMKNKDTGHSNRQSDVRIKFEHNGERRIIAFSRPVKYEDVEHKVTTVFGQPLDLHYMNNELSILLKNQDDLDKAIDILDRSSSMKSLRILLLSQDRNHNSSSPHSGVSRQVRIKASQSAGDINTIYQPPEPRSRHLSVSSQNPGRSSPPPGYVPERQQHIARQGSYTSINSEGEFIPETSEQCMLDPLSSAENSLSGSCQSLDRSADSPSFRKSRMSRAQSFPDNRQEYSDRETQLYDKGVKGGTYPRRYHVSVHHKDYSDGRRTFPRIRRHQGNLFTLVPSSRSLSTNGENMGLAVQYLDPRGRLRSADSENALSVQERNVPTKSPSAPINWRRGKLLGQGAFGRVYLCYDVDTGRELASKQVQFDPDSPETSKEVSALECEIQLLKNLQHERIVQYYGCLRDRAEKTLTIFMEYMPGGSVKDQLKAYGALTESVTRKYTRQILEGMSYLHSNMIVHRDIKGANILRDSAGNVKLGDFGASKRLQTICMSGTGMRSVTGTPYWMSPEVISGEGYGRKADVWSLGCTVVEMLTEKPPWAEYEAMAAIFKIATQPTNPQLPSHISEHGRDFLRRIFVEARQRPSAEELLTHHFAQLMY
# MEKK2mut PB1 HTS – signal of MEK5 binding to mutant human MEKK2 PB1 domain. bead flow cytometry, Alexa488-MEK5 binding to MEKK2 mutant. percent response, % at 10 µM. hit rate 0.35% among 290,000. AID 1530; in the data active = percent response above about 24%, passing the limit was not always enough
# Apaf1 inhib – blocks human Apaf-1 apoptosome activity; AID 489030; O14727; inhibition, % at 20 µM; reconstituted apoptosome caspase-3 activity, DEVD-Rh110 fluorescence; hit rate 0.71% among 330,000; active = inhibition of at least 40% at 20 µM;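 note: plate controls were DMSO wells for no effect and DEVD-CHO caspase inhibitor wells for full effect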
#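 Material: reconstituted apoptosome with Apaf-1, cytochrome c, caspase-9, procaspase-3, dATP; medium: pH 7.5 Hepes buffer with CHAPS, BSA, DTT; also added: cytochrome c and DEVD-Rh110 substrate; timing: 30 min plus 50 min, RT; signal: Rh110 fluorescence intensity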
# Apaf-1 inh conf2 – confirmation of Apaf-1 inhibitors | shares compounds with Apaf1 inhib | reconstituted apoptosome, caspase-3 DEVD-Rh110 fluorescence | inhibition, % at 20 µM | hit rate 25% among 1,800 | AID 504614;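 active = mean inhibition of at least 40% at 20 µM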;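 note: plate controls were DMSO wells for no effect and DEVD-CHO caspase inhibitor control wells for full effect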
# Rh110 interf inh – interferes with Rh110 fluorescence, flagging false Apaf-1 inhibitors. shares compounds with Apaf1 inhib. Rh110 fluorescence interference, quenched caspase reaction. activation (fluorescence interference), % at 20 µM. 1,800 tested, under 10 active;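 active = signal rise of 40% or more at 20 µM, treated as a fluorescence artifact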
# Fluor interf inh – Apaf-1 inhibitor counter-screen fluorescence artifact | fluorescence interference counterscreen, Apaf-1 assay format | 460 tested, under 10 active | shares compounds with Apaf1 inhib | IC50, µM; call rule not given here
# * = called active by the depositor; ? = inconclusive; . = not tested or not shown. Hits are enriched below; roughly 3% of the tested compounds scored in any of these assays.
SMILES,UCH37 DUB inh,UBC13 inh,MEKK2wt PB1 HTS,MEKK3 PB1 HTS,MEKK2mut PB1 HTS,Apaf1 inhib,Apaf-1 inh conf2,Rh110 interf inh,others
N#Cc1c(NC(=O)c2ccc(Br)o2)n(-c2ccccc2)c2nc3ccccc3nc12,-70.0,-27.6,91.0,94.0,-5.0,96.4*,87.3*,-3.5,Fluor interf inh=>100
CN1N=C(C(C)(C)C)CC1=O,.,-8.2,95.0,100.0,0.0,41.1*,10.8,7.4,
Cc1cccc(C=NNC(=O)C(C)Nc2cccc3ccccc23)n1 (stereo not given),0.1,.,.,.,.,.,.,.,
C/C(=N/NC(N)=S)c1ccc(Br)s1,.,-1.9,98.0,100.0,-3.0,3.2,.,.,
COc1ccc(/C=N/Nc2cc(N(C)C)nc(N(C)C)n2)cc1,.,-15.9,108.0,98.0,-1.0,96.6*,95.3*,3.7,Fluor interf inh=>100
COc1ccc(-c2c[n+](CC(=O)N3c4ccccc4Sc4ccccc43)c3n2CCC3)cc1,7.0,29.6,123.0,101.0,16.0,4.2,.,.,
CC(C(=O)NCCS(=O)(=O)c1ccc(Cl)cc1)S(=O)(=O)c1ccc(Cl)cc1 (stereo not given),-0.5,-6.3,104.0,108.0,2.0,-1.1,.,.,
CCC(CO)Oc1cc(NCc2cccc(C(F)(F)F)c2)c2ncn(C(C)C)c2c1 (stereo not given),5.4,-1.2,.,.,.,40.9*,17.9,14.5,
O=C(Nc1ccc(N2CCCC2)cc1)C(Cl)c1ccccc1 (stereo not given),.,-7.6,94.0,99.0,-1.0,65.0*,25.7,2.6,
O=C1OC(=O)c2cc([N+](=O)[O-])ccc21,3.3,5.3,.,.,.,3.8,.,.,
Cc1cnc(C(=O)OCC(=O)NC2CCCCCCC2)cn1,3.2,-2.2,97.0,97.0,-3.0,-2.1,.,.,
N=c1n(CC(=O)c2ccc([N+](=O)[O-])cc2)c2ccccc2n1Cc1ccccc1,10.8,6.2,127.0,110.0,30.0,-11.1,.,.,
CCOC(=O)N1CCN(C(=O)C(NC(=O)c2ccco2)C(C)C)CC1 (stereo not given),2.6,-6.6,108.0,109.0,9.0,8.9,.,.,
COc1ccc(S(=O)(=O)/N=C2\C=C(Nc3ccc(O)cc3)C(=O)c3ccccc32)cc1,.,-262.2,90.0,101.0,-5.0,96.4*,98.0*,5.3,Fluor interf inh=>100
Cc1ccc2nc(N(CCCN(C)C)C(=O)c3ccc(S(=O)(=O)N4CCOCC4)cc3)sc2c1,0.7,15.2,116.0,100.0,10.0,4.2,.,.,
CCOc1cccc(-c2cc(=O)[nH][nH]2)c1,3.1,-13.5,92.0,82.0,-7.0,43.9*,8.6,3.9,
COc1cc2sc3cc(NCC[C@@H]4CCCN4C)ccc3c(=O)c2cc1OC,-67.4,44.9,.,.,.,54.5*,23.5,14.0,
Oc1ccc(NCc2ccccc2OCc2ccccc2)cc1,-0.4,4.7,92.0,97.0,-1.0,89.5*,18.3,5.6,
COc1cccc2sc3cc(C#CC4(O)CCCCC4)ccc3c(=O)c12,-2.7,?,.,.,.,40.1*,27.1,2.6,
CC(=O)OCCCNc1cc(SCc2ccco2)c2nonc2c1[N+](=O)[O-],10.4,-32.5,106.0,124.0,0.0,73.8*,0.2,-1.8,
CC(Nc1cccc2ccccc12)C(=O)N/N=C/c1ccccn1 (stereo not given),.,-115.8,109.0,110.0,10.0,95.3*,5.6,7.9,
O=C(O)CSc1nnc(-c2ccccc2Br)n1-c1cccc(C(F)(F)F)c1,3.0,-14.4,99.0,101.0,3.0,6.0,.,.,
CC(=NOCc1nc2ccccc2c(=O)n1N=Cc1cc(C)cc([N+](=O)[O-])c1O)c1ccccc1,-0.1,.,.,.,.,.,.,.,
COc1ccccc1Oc1ccccc1C(=O)O,0.8,-3.4,101.0,103.0,-2.0,3.6,.,.,
COc1cccc(NC(=O)COC(=O)COc2cccc3c2OC(C)(C)C3)c1,3.2,7.5,109.0,104.0,5.0,10.0,.,.,
SMILES,UCH37 DUB inh,UBC13 inh,MEKK2wt PB1 HTS,MEKK3 PB1 HTS,MEKK2mut PB1 HTS,Apaf1 inhib,Apaf-1 inh conf2,Rh110 interf inh,others
CC1(c2ccc(OC(F)F)cc2)NC(=O)N(CC(=O)Nc2ccc(N3CCCCC3)cc2)C1=O (stereo not given),0.6,5.2,.,.,.,53.2*,18.8,4.0,
c1ccc(CC2CCN(c3nc4ccccc4n4nnnc34)CC2)cc1,-46.9,13.2,115.0,113.0,7.0,57.6*,17.4,10.8,
C=CCc1cc2c(oc(=O)c3ccccc32)c(C)c1O,-32.1,-10.3,102.0,101.0,2.0,5.3,.,.,
CC1=NN(c2ccccc2)C(=O)/C1=C/c1ccc(Cl)cc1,5.4,-43.6,101.0,101.0,5.0,95.9*,16.1,-2.3,
CCCCCCSc1ccc(-c2nc3cnccn3c2NCCCC)cc1,.,36.8,.,.,.,55.9*,30.4,23.3,
CC1=CC(C)C(C(=O)O)C(C(=O)N2CCN(C)CC2)C1 (stereo not given),.,-4.4,105.0,111.0,0.0,-0.6,.,.,
COc1cc(NC(C)CCCN)c2ncccc2c1 (stereo not given),5.1,-18.6,.,.,.,92.5*,32.9,-1.8,
CSc1cccc(NC(=S)N(CCCN2CCCC2)Cc2cccs2)c1,2.2,17.0,119.0,104.0,6.0,-15.1,.,.,
NC(=O)CC1Nc2cccc3cccc(c23)NC1=O (stereo not given),7.3,-38.9,101.0,100.0,4.0,98.0*,19.6,2.4,
O=[N+]([O-])c1cccc(S(=O)(=O)Nc2ccc(S(=O)(=O)NCC3CCCO3)cc2)c1 (stereo not given),2.6,-5.0,105.0,97.0,1.0,2.8,.,.,
CCc1ccccc1NC(=O)CSc1nnc([C@@H]2CCCN2C(=O)OC(C)(C)C)o1,2.7,5.2,113.0,108.0,7.0,1.0,.,.,
CC(=O)Nc1ccc(NS(=O)(=O)c2c(Cl)cccc2Cl)cc1,3.3,21.2,103.0,101.0,-6.0,-7.3,.,.,
Nc1nnc(SCC(=O)Nc2ccc(Cl)c(C(=O)O)c2)s1,0.9,-2.1,98.0,99.0,-2.0,-1.6,.,.,
C[C@H]1CN([C@@H](C)CO)C(=O)Cc2cc(NC(=O)CCC(F)(F)F)ccc2O[C@H]1CN(C)Cc1ccc(-c2ccccc2)cc1,0.9,9.4,.,.,.,40.8*,22.6,-6.4,
Cc1c(C(=O)O)oc2ccc(S(=O)(=O)N3CCCCC3C(=O)O)cc12 (stereo not given),9.0,-1.2,108.0,108.0,3.0,2.7,.,.,
O=C(/C=C/c1cccc(F)c1)OCC(=O)N1CCCC1,1.8,2.6,.,.,.,1.3,.,.,
COc1ccc(Cl)cc1C1=CC(=O)C[C@H](c2ccc(F)cc2)C1,2.0,1.9,.,.,.,17.1,.,.,
